One series concerns S180A. The experiment in a line: Antitumor activity against mouse S180A cells allografted in CD-1 mouse assessed as increase in mouse survival administered qd for 6 days. It is filed as functional, cell-based. The essentials:
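Adult female CD-1 mice given Sarcoma 180 ascites cells taken from a donor mouse carrying a 7-day tumor. Drug dosed once daily for six consecutive days, starting 24 h after implantation, across 5-100 mg/kg/day. Read-out is average survival time, with mice alive at 50 days counted as 50-day survivors. %T/C = treated/control × 100. Value reported at the maximum effective daily dose.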

The test system of a further series is Mus musculus. Nature of the series: Toxicity in CD-1 mouse allografted with mouse S180A cells assessed as change in body weight at maximum effective dose administered qd for 6 days (reference value: 18.2%). The class given is organism-based. The conditions noted are these: 144 h.
A short description of series [1]: Antitumor activity against mouse S180A cells allografted in CD-1 mouse assessed as dose required for maximum increase in mouse survival administered qd for 6 days. It is filed as functional.
The species named for series [2] is Rattus norvegicus. Nature of the series: Inhibition of ribonucleoside-diphosphate reductase in rat hepatoma cells relative to 4-(m-amino)phenyl-2-formylpyridine thiosemicarbazone. The class given is cell-based.
The species named for series [3] is Rattus norvegicus. Nature of the series: Inhibition of ribonucleoside-diphosphate reductase in rat hepatoma cells relative to 5-hydroxy-2-formylpyridine thiosemicarbazone. It is filed as cell-based.
Series [4] can be described thus: Antitumor activity against mouse S180A cells allografted in CD-1 mouse assessed as average survival at maximum effective dose administered qd for 6 days (reference value: 12.6 +/- 0.6 days). The class given is functional.
Series [5] in a line: Antitumor activity against mouse S180A cells allografted in CD-1 mouse assessed as average survival at maximum effective dose administered qd for 6 days relative to control. It is filed as functional.

The source made the active and inactive calls. The rule behind the calls is not given here.

Regarding `Cc1cnc(/C=N/NC(N)=S)c2cccc([N+](=O)[O-])c12`, in the series on S180A, the outcome was inactive.

Regarding `Cc1cnc(/C=N/NC(N)=S)c2cccc(N)c12`, the Activity in the series on Mus musculus is -4.8%; in series [1], 10 mg/kg. The figures for the fold change (FC) in the series filed under Rattus norvegicus [2] and in the series filed under Rattus norvegicus [3] were 2 and 60, respectively. The Survival in series [4] is 38.2 days. For the same compound, the T/C in series [5] is given as 303%.

Take `NC(=S)N/N=C/c1nccc2c(N)cccc12`: the Activity is -8.5% in the series with Mus musculus and 40 mg/kg in series [1]. The Survival in series [4] amounted to 37.3 days. In series [5], the T/C is on record as 296%.

Turning to `N/C(S)=N/N=C/c1ccc(O)cn1`, the Activity in the series with Mus musculus is -3.3%; in series [1], 60 mg/kg. Further, in series [4], the Survival stood at 30.4 days. Also, the T/C in series [5] was found to be 241%.

Consider `NC(=S)N/N=C/c1nccc2ccccc12`, for which the Activity in the series on Mus musculus is -5.1%; in series [1] it was 40 mg/kg. In addition, in series [4], the Survival is 39.2 days. Besides, the T/C in series [5] stood at 311%.

By T/C is commonly meant the ratio of treated to control.

Source of the values: ChEMBL document CHEMBL3272063, “Potential antitumor agents. 13. 4-Methyl-5-amino-1-formylisoquinoline thiosemicarbazone” (J Med Chem, 1976).
